The array DNA melting data of Ke et al. (doi:10.1101/2024.01.08.574731)

Tests used:
[1] = folding enthalpy; higher = less favourable; fluorescence melt of hairpins on a sequencing array, two-state fit; conditions: sodium 0.088 M
Procedure, shortened: (§1)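 Cy3 fluorescence of library hairpins on a sequenced MiSeq flow cell, with annealed Cy3 and quencher oligos, was imaged in 50 mM Na-HEPES pH 8.0, 25 mM NaCl in 2.5 °C steps up to 60 °C. Signals were normalised to pre-quench Cy3 and to control variants. Melting temperature and folding enthalpy came from bootstrapped two-state fits, inverse-variance combined over four replicates. Fitted temperatures were raised by 9.35 °C to match UV melts.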

[2] = melting temperature; fluorescence melt of hairpins on a sequencing array, two-state fit, raised by 9.35 °C to match UV melts; conditions: sodium 0.088 M
Procedure, shortened: as §1

Sequence | folding enthalpy [1] [kcal/mol] | Tm [2] [°C]
GAACTGGAAACAGTTC ((((((....)))))) | -32.4 | 53.9
GAACTGGGAAACCAGTTC (((((((....))))))) | -40.7 | 61.7
GAACTTGGAAACAAGTTC (((((((....))))))) | -39 | 57.4
GAAGACGAAAGTCAATTC ((((((....)))..))) | -15.5 | 32.9
GAAGACGAAAGTCATTTC ((((((....)))..))) | -8.24 | 23.9
GAAGACGAAAGTCGCTTC ((((((....)))..))) | -22.6 | 47.1
GAAGATGAAAATCTTC ((((((....)))))) | -28.1 | 48.4
GAAGCACGAAAGTGTTC (((.(((....)))))) | -13.4 | 36.1
GAAGCCCCGAAAGGGTTC (((..(((....)))))) | -14.3 | 36.9
GAAGCCCGAAAGGGATTC (((.(((....))).))) | -42.4 | 61.4
GAAGCCCGAAAGGGGTTC (((.(((....))).))) | -36.8 | 67.7
GAAGCCCGAAAGGGTTC (((.(((....)))))) | -16 | 47.7
GAAGCCGAAAGGCACTTC ((((((....)))..))) | -12 | 42.4
GAAGCCGAAAGGCCATTC ((((((....)))..))) | -8.97 | 28
GAAGCCGAAAGGCCTTC ((((((....))).))) | -16.2 | 48.8
GAAGCCGAAAGGCCTTTC ((((((....)))..))) | -9.88 | 35.9
GAAGCCGAAAGGCGCTTC ((((((....)))..))) | -14.1 | 56.2
GAAGCGACGAAAGTCTTC (((..(((....)))))) | -9.61 | 27.9
GAAGCGCGAAAGCGTTTC (((.(((....))).))) | -23.1 | 56
GAAGCGGGAAACCACTTC ((((.((....)).)))) | -32.1 | 41.8
GAAGCGGGAAACTGCTTC (((((.(....).))))) | -40.4 | 53
GAAGCTGGAAACGGCTTC (((((.(....).))))) | -42.9 | 53.4
GAAGCTGGAAACGGTTTC (((.(.(....).).))) | -10.3 | 26

Sequence | folding enthalpy [1] [kcal/mol] | Tm [2] [°C]
GAAGGACCGAAAGGTTTC (((..(((....)))))) | -10.4 | 24
GAAGGACGAAAGTCATTC (((.(((....))).))) | -30.8 | 52.1
GAAGGCGAAAGCCCTTC ((((((....))).))) | -15.3 | 52.1
GAAGGCGAAAGCCCTTTC ((((((....)))..))) | -10 | 37.6
GAAGGCGCGAAAGCGTTC (((..(((....)))))) | -9.37 | 30.9
GAAGGCGGAAACGTCTTC ((((.((....)).)))) | -45.1 | 53.1
GAAGGGGGAAACCCCTCC (.(((((....))))).) | -13.1 | 36.5
GAAGGGGGAAACCTCTTC ((((.((....)).)))) | -27.7 | 43.1
GAAGGGGGAAACTCCTTC (((((.(....).))))) | -25.6 | 45.6
GAAGGTGCGAAAGCATTC (((..(((....)))))) | -6.16 | 18.4
GAAGGTGGAAACACCTTC (((((((....))))))) | -37.7 | 64.6
GAAGGTGGAAACATCTTC ((((.((....)).)))) | -30.8 | 41.6
GAAGGTGGAAACGTCTTC ((((..(....)..)))) | -33 | 36.2
GAAGTACGAAAGTAGTTC (((.(((....))).))) | -34.8 | 46.8
GAAGTACGAAAGTATTTC (((.(((....))).))) | -28.9 | 40.5
GAAGTAGGAAACTGCTTC ((((.((....)).)))) | -34.4 | 43.3
GAAGTCCGAAAGGAATTC (((.(((....))).))) | -30.9 | 50.1
GAAGTGACGAAAGTCTTC (((..(((....)))))) | -8.64 | 27.8
GAAGTGCGAAAGCAATTC (((.(((....))).))) | -28.2 | 52.8
GAAGTGGGAAACTACTTC (((((.(....).))))) | -37.4 | 43.1
GAAGTGGGAAACTGCTTC ((((..(....)..)))) | -26.1 | 39.6
GAAGTTGGAAACAACTCC (.(((((....))))).) | -19.2 | 34.1
GAAGTTGGAAACAATTTC (((.(((....))).))) | -20.4 | 35

Sequence | folding enthalpy [1] [kcal/mol] | Tm [2] [°C]
GAAGTTGGAAACGACTTC (((((.(....).))))) | -39 | 47.4
GAATAAGGAAACTTGTTC (((.(((....))).))) | -17 | 29.6
GAATACGAAAGTATTTC ((((((....))).))) | -15.8 | 38.3
GAATACGCGAAAGCGTTC (((..(((....)))))) | -7.08 | 26.7
GAATACGGAAACGTACTC ((.((((....)))).)) | -9.11 | 28.4
GAATATGGAAACATGTTC (((.(((....))).))) | -32.6 | 37.6
GAATCAGGAAACTGATCC (.(((((....))))).) | -15.4 | 32.6
GAATCAGGAAACTGGTTC (((.(((....))).))) | -31.2 | 42.6
GAATCCCGAAAGGGCTTC (((.(((....))).))) | -19.1 | 41.9
GAATCCCGAAAGGGTTC (((.(((....)))))) | -17.9 | 48.1
GAATCCGAAAGGATTTTC ((((((....)))..))) | -15.7 | 48.9
GAATCCGGAAACGGACTC ((.((((....)))).)) | -17.9 | 36.2
GAATCGGGAAACCGATCC (.(((((....))))).) | -15.6 | 39
GAATGAGAAATCATTC ((((((....)))))) | -26.8 | 43
GAATGAGGAAACTTATTC ((((.((....)).)))) | -20.4 | 29.6
GAATGCCGAAAGGCGTTC (((.(((....))).))) | -27.7 | 61.6
GAATGCGAAAGCAAATTC ((((((....)))..))) | -18.9 | 33.6
GAATGCGAAAGCACATTC ((((((....)))..))) | -13.2 | 31.3
GAATGCGAAAGCACCTTC ((((((....)))..))) | -11.2 | 33.2
GAATGCGAAAGCAGATTC ((((((....)))..))) | -15.6 | 43.2
GAATGCGGAAACGCATCC (.(((((....))))).) | -11.6 | 42.5
GAATGCGGAAACGCGTTC (((.(((....))).))) | -37.5 | 54.2
GAATGGAAACATTC (((((....))))) | -24.9 | 40.6

Sequence | folding enthalpy [1] [kcal/mol] | Tm [2] [°C]
GAATGGCGAAAGCCGTTC (((.(((....))).))) | -22.4 | 58.1
GAATGGCGAAAGCCTTTC (((.(((....))).))) | -21 | 47.2
GAATGGGAAACCATTC ((((((....)))))) | -37.9 | 51.7
GAATGGGGAAACCTATTC ((((.((....)).)))) | -31.6 | 37.9
GAATGGGGAAACCTGTTC (((..((....))..))) | -13.1 | 29.9
GAATTACGAAAGTACTTC (((.(((....))).))) | -20.1 | 32.5
GAATTACGAAAGTAGTTC (((.(((....))).))) | -31.5 | 42.6
GAATTCGCGAAAGCGTTC (((..(((....)))))) | -6.23 | 19.9
GAATTCGGAAACGAATCC (.(((((....))))).) | -16.6 | 36.8
GAATTCGGAAACGAATTC (((((((....))))))) | -35 | 58.6
GAATTCGGAAACGGATTC ((((.((....)).)))) | -36.2 | 45.4
GAATTGGGAAACCAATCC (.(((((....))))).) | -14.6 | 29.8
GAATTGGGAAACCAGTTC (((.(((....))).))) | -30.1 | 39.4
GACAAAGCGAAAGCTGTC (((..(((....)))))) | -19.7 | 50.6
GACAACACGAAAGTGGTC (((..(((....)))))) | -16 | 39.8
GACAACGAAAGTTAAGTC ((((((....)))..))) | -14.7 | 33.2
GACAACGAAAGTTGAGTC ((((((....)))..))) | -11.2 | 34.8
GACAACGAAAGTTGGGTC ((((((....)))..))) | -15.7 | 49.8
GACAAGACGAAAGTCGTC (((..(((....)))))) | -13.1 | 40.8
GACAAGCGAAAGCTAGTC (((.(((....))).))) | -23 | 52
GACAAGGCGAAAGCCGTC (((..(((....)))))) | -8.66 | 40.9
GACAAGGGAAACCTTGCC (.(((((....))))).) | -14.8 | 42
